The source of these data is ChEMBL document CHEMBL1649176, “Contribution of oxidative damage to antimicrobial lethality” (2009).

Each structure is given as a SMILES string. ≈ marks a conversion by molar mass, not a printed value. Calls of active or inactive are those of the source. The calls are words filed in the database; no cut-off is given here.

Assay [1] concerns Escherichia coli. Put plainly: Bactericidal activity against sodA gene-deficient Escherichia coli K-12 3144 at 0.4 ug/ml. It counts as functional, organism-based.
The test system of assay [2] is Escherichia coli. Put plainly: Bactericidal activity against sodA gene-deficient Escherichia coli K-12 3144 after 2 hrs. It counts as functional, organism-based.
Assay [3] relates to Escherichia coli. Put plainly: Bactericidal activity against sodB gene-deficient Escherichia coli K-12 3145 at 0.4 ug/ml. Format: functional, organism-based.
Assay [4] deals with Escherichia coli. Put plainly: Bactericidal activity against sodB gene-deficient Escherichia coli K-12 3145 after 2 hrs. Format: functional, organism-based.
The test system of assay [5] is Escherichia coli. Put plainly: Bactericidal activity against Escherichia coli K-12 BW25113 at 100 times MIC. Format: functional, organism-based.
Assay [6] relates to Escherichia coli. Put plainly: Bactericidal activity against katG gene-deficient Escherichia coli K-12 3157 at 100 times MIC. Format: functional, organism-based.
The test system of assay [7] is Escherichia coli. Put plainly: Bactericidal activity against ahpC gene-deficient Escherichia coli K-12 3200 at 100 times MIC. It counts as functional, organism-based.
Assay [8] relates to Escherichia coli. The assay is described as follows: Bactericidal activity against katG,katE gene-deficient Escherichia coli K-12 3201 at 100 times MIC. Format: functional, organism-based.
The test system of assay [9] is Escherichia coli. Put plainly: Antimicrobial activity against Escherichia coli K-12 BW25113 by broth dilution method. Format: functional. In a few lines:
(§1)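 Broth dilution in LB medium, about 10^5 bacteria per 1-ml tube, with drug concentrations rising in 50% increments. Tubes were incubated overnight at 37°C and read visually. MIC was the lowest concentration that prevented visible growth.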

Assay [10] has as its system Escherichia coli. Put plainly: Antimicrobial activity against sodB gene-deficient Escherichia coli K-12 DKsodB by broth dilution method. It counts as functional. In a few lines:
as §1

Assay [11] deals with Escherichia coli. The assay is described as follows: Antimicrobial activity against sodA gene-deficient Escherichia coli K-12 3144 by broth dilution method. It counts as functional. The gist of the method:
as §1

Assay [12] relates to Escherichia coli. Put plainly: Antimicrobial activity against sodB gene-deficient Escherichia coli K-12 3145 by broth dilution method. Format: functional. In a few lines: as §1
Assay [13] relates to Escherichia coli. The assay is described as follows: Antimicrobial activity against sodA, sodB gene-deficient Escherichia coli K-12 3156 by broth dilution method. It counts as functional. In a few lines: as §1
The subject of assay [14] is Escherichia coli. The assay is described as follows: Antimicrobial activity against katG gene-deficient Escherichia coli K-12 3157 by broth dilution method. Format: functional. In a few lines:
as §1

Assay [15] has as its system Escherichia coli. Put plainly: Antimicrobial activity against ahpC gene-deficient Escherichia coli K-12 3200 by broth dilution method. It counts as functional. In a few lines:
as §1

Assay [16] has as its system Escherichia coli. The assay is described as follows: Antimicrobial activity against katG,katE gene-deficient Escherichia coli K-12 3201 by broth dilution method. It counts as functional. In a few lines:
as §1

The test system of assay [17] is Escherichia coli. The assay is described as follows: Antimicrobial activity against katE gene-deficient Escherichia coli K-12 3202 by broth dilution method. It counts as functional. In a few lines: as §1
In assay [18] the test system is Escherichia coli. Put plainly: Bactericidal activity against Escherichia coli K-12 BW25113 after 18 hrs. Conditions: K-12 BW25113, 18 h. Format: functional.
Assay [19] has as its system Escherichia coli. Put plainly: Bactericidal activity against sodB gene-deficient Escherichia coli K-12 DK after 18 hrs. It counts as functional.
Assay [20] has as its system Escherichia coli. The assay is described as follows: Bactericidal activity against sodA gene-deficient Escherichia coli K-12 3144 after 18 hrs. To be noted: K-12 3144, 18 h. It counts as functional.
The test system of assay [21] is Escherichia coli. Put plainly: Bactericidal activity against sodB gene-deficient Escherichia coli K-12 3145 after 18 hrs. It counts as functional. To be noted: K-12 3145, 18 h.
Assay [22] concerns Escherichia coli. Put plainly: Bactericidal activity against sodA, sodB gene-deficient Escherichia coli K-12 3156 after 18 hrs. Format: functional. Conditions: K-12 3156, 18 h.
Assay [23] has as its system Escherichia coli. The assay is described as follows: Bactericidal activity against katG gene-deficient Escherichia coli K-12 3157 after 18 hrs. Conditions: K-12 3157, 18 h. It counts as functional.
The test system of assay [24] is Escherichia coli. The assay is described as follows: Bactericidal activity against ahpC gene-deficient Escherichia coli K-12 3200 after 18 hrs. It counts as functional. To be noted: K-12 3200, 18 h.
The test system of assay [25] is Escherichia coli. The assay is described as follows: Bactericidal activity against katG,katE gene-deficient Escherichia coli K-12 3201 after 18 hrs. Format: functional. Conditions: K-12 3201, 18 h.
The test system of assay [26] is Escherichia coli. Put plainly: Bactericidal activity against katE gene-deficient Escherichia coli K-12 3202 after 18 hrs. Conditions: K-12 3202, 18 h. Format: functional.
Assay [27] concerns Escherichia coli. The assay is described as follows: Bactericidal activity against sodB gene-deficient Escherichia coli K-12 DKsodB at 0.4 ug/ml. It counts as functional, organism-based.
The test system of assay [28] is Escherichia coli. The assay is described as follows: Bactericidal activity against sodB gene-deficient Escherichia coli K-12 DKsodB after 2 hrs. It counts as functional, organism-based.
The test system of assay [29] is Escherichia coli. Put plainly: Bactericidal activity against sodA, sodB gene-deficient Escherichia coli K-12 3156 at 0.4 ug/ml relative to wild-type. Format: functional.
In assay [30] the test system is Escherichia coli. The assay is described as follows: Bactericidal activity against sodA, sodB gene-deficient Escherichia coli K-12 3156 after 2 hrs relative to wild-type. Format: functional.
Assay [31] relates to Escherichia coli. The assay is described as follows: Bactericidal activity against katG gene-deficient Escherichia coli K-12 3157 at 10 times MIC relative to wild-type. It counts as functional.
Assay [32] has as its system Escherichia coli. The assay is described as follows: Bactericidal activity against katG gene-deficient Escherichia coli K-12 3157 after 2 hrs relative to wild-type. Format: functional.
Assay [33] has as its system Escherichia coli. The assay is described as follows: Bactericidal activity against katG,katE gene-deficient Escherichia coli K-12 3201 at 10 times MIC relative to wild-type. Format: functional.
Assay [34] concerns Escherichia coli. The assay is described as follows: Bactericidal activity against katG,katE gene-deficient Escherichia coli K-12 3201 after 2 hrs relative to wild-type. It counts as functional.
The test system of assay [35] is Escherichia coli. The assay is described as follows: Bactericidal activity against katG gene-deficient Escherichia coli K-12 3157 at 10 times MIC pretreated with 250 uM bipyridyl relative to wild-type. Format: functional.
The subject of assay [36] is Escherichia coli. Put plainly: Bactericidal activity against katG gene-deficient Escherichia coli K-12 3157 at 10 times MIC pretreated with 100 mM thiourea relative to wild-type. It counts as functional.
The test system of assay [37] is Escherichia coli. The assay is described as follows: Bactericidal activity against katG gene-deficient Escherichia coli K-12 3157 after 2 hrs pretreated with 250 uM bipyridyl relative to wild-type. It counts as functional.
For assay [38], the system named is Escherichia coli. The assay is described as follows: Bactericidal activity against katG gene-deficient Escherichia coli K-12 3157 after 2 hrs pretreated with 100 mM thiourea relative to wild-type. Format: functional.

As to `CCn1cc(C(=O)O)c(=O)c2cc3c(cc21)OCO3`, the result with Escherichia coli [1], in the assay with Escherichia coli [2], in the assay with Escherichia coli [3] and in the assay with Escherichia coli [4] was Active.

With `O=C(N[C@H](CO)[C@H](O)c1ccc([N+](=O)[O-])cc1)C(Cl)Cl`, the result with Escherichia coli [5], with Escherichia coli [6], in the assay with Escherichia coli [7] and with Escherichia coli [8] was inactive.

In the case of `O=C(O)c1cn(C2CC2)c2cc(N3CCNCC3)c(F)cc2c1=O`, the outcome in the assay with Escherichia coli [1], in the assay on Escherichia coli [2], in the assay on Escherichia coli [3] and in the assay on Escherichia coli [4] was Active.

On to `CC1(C)S[C@@H]2[C@H](NC(=O)[C@H](N)c3ccccc3)C(=O)N2[C@H]1C(=O)O` [AMPICILLIN], for which the MIC against Escherichia coli [9], in the assay with Escherichia coli [10], against Escherichia coli [11], in the assay with Escherichia coli [12], in the assay on Escherichia coli [13] and in the assay on Escherichia coli [14] was 15 µg/mL each time. Further, the MIC turned out to be 15 µg/mL against Escherichia coli [15], 30 µg/mL against Escherichia coli [16] and 15 µg/mL against Escherichia coli [17]. In addition, the MBC in the assay on Escherichia coli [18] was found to be 80 µg/mL (≈ 229 µM); in the assay on Escherichia coli [19] it was 80 µg/mL (≈ 229 µM); in the assay on Escherichia coli [20], 80 µg/mL (≈ 229 µM); with Escherichia coli [21], 80 µg/mL (≈ 229 µM); with Escherichia coli [22] it was 20 µg/mL (≈ 57.2 µM); in the assay on Escherichia coli [23], 80 µg/mL (≈ 229 µM). Also, the MBC in the assay with Escherichia coli [24] was found to be 40 µg/mL (≈ 114 µM); in the assay with Escherichia coli [25], 80 µg/mL (≈ 229 µM); against Escherichia coli [26], 80 µg/mL (≈ 229 µM).

Turning to `c1ccc(-c2ccccn2)nc1` [DIPYRIDYL], the minimum inhibitory concentration (MIC) in the assay on Escherichia coli [9], against Escherichia coli [10], against Escherichia coli [11], in the assay on Escherichia coli [12], in the assay on Escherichia coli [13] and with Escherichia coli [14] was 500 µM throughout. Further, the MIC against Escherichia coli [15], with Escherichia coli [16] and in the assay on Escherichia coli [17] was 500 µM each time.

For the compound `NC[C@H]1O[C@H](O[C@H]2[C@H](O)[C@@H](O[C@H]3O[C@H](CO)[C@@H](O)[C@H](N)[C@H]3O)[C@H](N)C[C@@H]2N)[C@H](O)[C@@H](O)[C@@H]1O` [KANAMYCIN], the MIC against Escherichia coli [9], against Escherichia coli [10], against Escherichia coli [11], in the assay on Escherichia coli [12], against Escherichia coli [13] and in the assay with Escherichia coli [14] was 0.6 µg/mL in each case. Moreover, the MIC against Escherichia coli [15] was 2.4 µg/mL; against Escherichia coli [16], 1.2 µg/mL; with Escherichia coli [17], 0.6 µg/mL. In addition, the MBC with Escherichia coli [18] is 20 µg/mL (≈ 41.3 µM); against Escherichia coli [19], 20 µg/mL (≈ 41.3 µM); in the assay with Escherichia coli [20], 20 µg/mL (≈ 41.3 µM); against Escherichia coli [21], 20 µg/mL (≈ 41.3 µM); with Escherichia coli [22] it was 10 µg/mL (≈ 20.6 µM); against Escherichia coli [23], 20 µg/mL (≈ 41.3 µM). The figures for the MBC against Escherichia coli [24], against Escherichia coli [25] and against Escherichia coli [26] were 10 µg/mL (≈ 20.6 µM), 20 µg/mL (≈ 41.3 µM) and 20 µg/mL (≈ 41.3 µM), respectively.

As for `CCn1cc(C(=O)O)c(=O)c2cc(F)c(N3CCNCC3)cc21` [NORFLOXACIN], the MIC with Escherichia coli [9], with Escherichia coli [10], against Escherichia coli [11], against Escherichia coli [12], in the assay with Escherichia coli [13] and in the assay with Escherichia coli [14] was 0.04 µg/mL each time. The MIC in the assay on Escherichia coli [15] was found to be 0.04 µg/mL; against Escherichia coli [16], 0.08 µg/mL; in the assay with Escherichia coli [17], 0.04 µg/mL. Moreover, the result in the assay on Escherichia coli [27], with Escherichia coli [28], in the assay with Escherichia coli [1], in the assay on Escherichia coli [2], with Escherichia coli [3] and in the assay with Escherichia coli [4] was Active. Further, the “fold change (FC)” value in the assay on Escherichia coli [29], with Escherichia coli [30], with Escherichia coli [31], in the assay with Escherichia coli [32], in the assay with Escherichia coli [33] and with Escherichia coli [34] was 10 each time. For the same compound, the “fold change (FC)” value with Escherichia coli [35], in the assay on Escherichia coli [36], in the assay with Escherichia coli [37] and in the assay with Escherichia coli [38] was 10 each time. Moreover, the MBC against Escherichia coli [18] stood at 0.32 µg/mL (≈ 1 µM); in the assay on Escherichia coli [19], 0.32 µg/mL (≈ 1 µM); with Escherichia coli [20], 0.32 µg/mL (≈ 1 µM); with Escherichia coli [21] it was 0.32 µg/mL (≈ 1 µM); with Escherichia coli [22] it was 0.16 µg/mL (≈ 0.501 µM); against Escherichia coli [23] it was 0.16 µg/mL (≈ 0.501 µM). The MBC turned out to be 0.16 µg/mL (≈ 0.501 µM) against Escherichia coli [24], 0.32 µg/mL (≈ 1 µM) in the assay on Escherichia coli [25] and 0.16 µg/mL (≈ 0.501 µM) with Escherichia coli [26].
